Reference: ChEMBL document CHEMBL4513216, “Probing the Open Global Health Chemical Diversity Library for Multistage-Active Starting Points for Next-Generation Antimalarials” (ACS Infect Dis, 2020)

Test: Toxicity liver stage against HepG2, at 10uM
Type: cell-based
Set-up: test concentration 10 uM, cell line HepG2-A16-CD81EGFP
Conditions: human, HepG2-A16-CD81EGFP cells; read-out: INHIBITION
In short: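 Uninfected HepG2-A16-CD81EGFP cells, 3 × 10^3 per well, 1536-well, plated on prespotted compound at 10 μM final, parasite-free screening media added to match infected plates; puromycin 10 μM positive, DMSO 0.5% negative; run in parallel with 48 h PbLuc assay at 37 °C, 5% CO2; viability by CellTiter-Glo luminescence, normalized to controls.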

Compound | cytotoxicity at 10 µM [%]
N#Cc1cccnc1N1CCN(C(=O)c2cccs2)CC1 | 10.4
O=C(N1CCCCC1)N1CCN(CC(O)c2ccc(F)cc2)CC1 (configuration not stated) | -8.85
Cc1cc(C)c2cc(C(=O)N3CCN(Cc4ccco4)CC3)[nH]c2c1 | -51.4
CC1CCN(C(=O)c2ccnc(-n3cncn3)c2)c2ccccc21 (configuration not stated) | 13
OC[C@@H]1CN2CCN(c3ccccn3)C[C@@H]2[C@H]1c1ccccc1 | -2.41
CNC(=O)[C@@H]1[C@H]2CN(Cc3ccoc3)CCN2C[C@H]1c1ccccc1 | 4.06
CC(C)(C)OC(=O)N1CC(=O)N(CCc2ccccc2)CC(O)C1 (configuration not stated) | -12.9
CC(C)C1SCC(=O)Nc2c1cnn2-c1ccc(F)cc1 (configuration not stated) | 1.23
Cn1cnc2cc(CCC(=O)Nc3n[nH]c(C4CCCO4)n3)ccc21 (configuration not stated) | -0.863
COc1ccc(NC(=O)Cn2nc(C)c(C(C)=O)c2C)cc1 | -3.66
CCOc1nn(CC)cc1-c1nnc(SCc2cccnc2)n1CC | -0.244
COc1ccc(C(=O)NCc2ccco2)nn1 | -2.14
CC(=O)N1CC2(CCN(C(=O)c3cccc4[nH]ccc34)CC2)C1 | -138
CS(=O)(=O)N1CC(c2nc[nH]n2)c2cc(C(=O)NC3CC3)ccc21 (configuration not stated) | -158
Cc1noc(C)c1C(=O)N1C[C@@H]2CCCO[C@@H]2[C@H](N(C)C)C1 | 9.85
CC(C)NC(=O)c1ccc2nnc(C3CCN(C(=O)NC(C)C)C3)n2c1 (configuration not stated) | -5.42
O=S(=O)(c1cccs1)N1CCN2C[C@H](OCC3CC3)C[C@H]2C1 | 11.9
O=C(Cn1cc(C(=O)O)ccc1=O)Nc1cc(F)ccc1F | 0.687
CC(C)n1ncc2c1NC(=O)CC2c1ccccc1Cl (configuration not stated) | 33.5
Cn1c(=O)[nH]c(=O)n2c(CC(=O)Nc3c(Cl)cccc3Cl)cnc12 | 8.52
O=C(Cc1c(F)cccc1F)N1CCN(CC(=O)N2CCCC2)CC1 | 4.57
CCS(=O)(=O)N1CCC2(CC(=O)N(c3cccc(C)c3)C2)C1 (configuration not stated) | -7.79
CCn1ncc(Nc2[nH]cnc3nc(C)nc2-3)c1C | 3.26

Compound | cytotoxicity at 10 µM [%]
CCc1noc(C2CCCCN2C(=O)c2cccs2)n1 (configuration not stated) | 6.5
CCn1ncc(NC(=O)CCn2ncc3c(Cl)cccc32)c1C | 7.74
CSc1ncnc(NCc2ccco2)c1C#N | 0.0868
CNC(=O)C1CN(C(=O)c2cccnc2)CCN(S(C)(=O)=O)C1 (configuration not stated) | 1.45
Cn1cc(-c2ccc(C3CCCCN3Cc3cccnc3)cn2)cn1 (configuration not stated) | 11.6
CN(C)Cc1cnc(CC2CCN(CCc3ccccc3)CC2)cn1 | -6.07
Cc1ccc2nc(CN(Cc3ccc(C#N)cc3)C(C)C)cc(=O)n2c1 | 21.1
Cc1sc(NC(=O)CN(C)CCOc2cccc(F)c2)c(C)c1C | 4.21
CNC(=O)Cc1ccc(NC(=O)NC2(c3cccc(F)c3)CC2)cc1 | 5.74
N#Cc1cn(C2CC2)c(=O)n(Cc2cc(-c3cccs3)on2)c1=O | 0.38
NC(=O)CSCC(=O)NC1(c2cccc(Br)c2)CC1 | -13.9
CN(Cc1nnc2ccccn12)C(=O)CCNC(=O)C(C)(C)C | 12.5
CNC(=O)COc1c(F)cc(Br)cc1C(C)=O | 1.44
COCCN(Cc1ccccn1)C(=O)Nc1cccnc1-n1cccn1 | 1.06
Cn1cc(CNC(=O)c2cc3c(s2)CCCCC3)cn1 | -12
Cc1cc(C)c(CNC(=O)N2CCC(N3CCCC3)CC2)c(=O)[nH]1 | -3.52
CCN1CC(C(=O)NC(C)(C)C)CC1=O (configuration not stated) | -2.91
COc1ccc(OCC(O)CN2CCN(c3nccs3)CC2)cc1 (configuration not stated) | -3.82
CN(C(=O)Cc1ccc(NC(=O)NC2CC2)cc1)c1ccccc1 | 6.35
COc1cccc2[nH]cc(CCNC(=O)N3CCCC3CO)c12 (configuration not stated) | -10.1
c1ccc(-c2noc(CN3CCc4c(ncn4C4CC4)C3)n2)nc1 | -5.11
Cc1cccc(N(CCC(N)=O)C(=O)c2cc(-n3cccn3)ccn2)c1 | -1.5
Cc1ccc(C(=O)N2CCCCC2CNC(N)=O)s1 (configuration not stated) | -0.519

Compound | cytotoxicity at 10 µM [%]
Cc1cccc(OCC(=O)N(C)C2CCN(CC3CCOC3)CC2)c1 (configuration not stated) | -6.22
CC(C)c1cccc(NC(=O)N2CC(N(C)C)C2)c1 | 9.12
COCCC(Cc1cccc(Br)c1)C(=O)O (configuration not stated) | 9.21
Cc1cc(C(C)NC(=O)CCN2C(=O)c3ccccc3C2=O)c(C)o1 (configuration not stated) | -7.82
CSCCC(NC(=O)c1ccco1)C(=O)N(C)Cc1ccsc1 (configuration not stated) | -0.0681
CCN(C(=O)CCc1ccccc1)C1CC(=O)NC1=O (configuration not stated) | -7.32
CCOc1cc(NC(=O)NCCn2cnnc2CC)ccc1C | -7.37
Cc1ccc2nc(NCCCN3CCCCCC3=O)n(C)c(=O)c2c1 | 7.04
COC(=O)CNC(=O)CCCn1cnc2ccccc2c1=O | -7.48
CC(=O)NC1CCN(c2ccc(C#N)cc2C(F)(F)F)CC1 | 0.536
CNC(=O)C1CCCCN1C(=O)C1CCN(S(C)(=O)=O)CC1 (configuration not stated) | 6.03
C[C@@H]1CN(C(=O)c2cccn2C)C[C@]12CCN(c1ccsc1)C2=O | -83.8
Cc1noc(-c2ccc(N3CCN(Cc4nccn4C)CC3)nc2)n1 | 3.19
COc1ccc(CN(C)C2CCN(C(=O)C(C)C)CC2)c2cccnc12 | 12.5
CN(Cc1ccccc1)c1ncccc1CNC(=O)c1ccnn1C | -1.37
CCC[C@@H]1CN(C(=O)c2ccccc2C(C)=O)C[C@H]1N(C)C | -0.254
CC(C)N(Cc1ccc(C(F)(F)F)nc1)Cc1cnn(C)c1 | 1.36
CCc1nc(CNC(=O)c2ccc(C(C)N3CCCCC3)o2)cc(=O)[nH]1 (configuration not stated) | -13.6
COc1ncc(-c2ccc(C(N)=O)cc2)c(OC)n1 | -5.9
O=C1CC(NCc2cnc(-c3cccs3)nc2)CN1c1ccccc1 (configuration not stated) | 1.58
COCc1ncn(Cc2nc(-c3ccc(OC)cc3F)oc2C)n1 | -92.7
CN(C)Cc1ccc(C2CCCCN2C(=O)c2ncccc2O)cc1 (configuration not stated) | -6.59
CSCc1nc(CNC(=O)C2CCCN(C(=O)N(C)C)C2)cs1 (configuration not stated) | -3.99

Compound | cytotoxicity at 10 µM [%]
CC(C)N1CCC(C(=O)N2CCC(C(O)c3nccn3C)CC2)CC1 (configuration not stated) | -2.7
CCCn1cc(-c2cc(C(=O)N(C)C)c3ccc(C)cc3n2)cn1 | 4.99
CCOc1cc(Cl)c(CN2CCC3(CCCNC3=O)C2)cc1OC (configuration not stated) | 10.6
O=C1O[C@@H]2CN(c3cnccn3)C[C@@H]2N1CCCc1ccc(F)cc1 | -3.94
O=C(Cn1ccnc1)N(CCO)CCSc1ccc(Cl)cc1 | 4.38
COc1cc2c(cc1OC)CN(C(C(=O)O)c1c(C)nn(C)c1C)CC2 (configuration not stated) | -3.14
O=C(NCCN1CCCCC1)c1cccc(Cl)c1Cl | 6.04
CC(=O)N(C)C1CCN(c2ncc3c(n2)CCN3c2ccccc2)C1 (configuration not stated) | -9.62
COCC1CCN(C(=O)c2cccc(S(=O)(=O)NC3CCCC3)c2)C1 (configuration not stated) | 10.8
COc1cc(C)c(CN2CCC3(CC2)C(C(=O)O)CC(=O)N3C)cc1C (configuration not stated) | -8.58
COCC(=O)N1CCC(c2cc(C(F)(F)F)n3ccnc3n2)CC1 | 1.44
CC(=O)NCCNC(=O)CN1CCOC(Cn2cccn2)C1 (configuration not stated) | -7.6
N#Cc1ccc(CN2CCCC2Cn2cccn2)cc1 (configuration not stated) | -2.96
COc1ccc(C(O)CNC(=O)NCc2nc(C)cs2)cc1 (configuration not stated) | -3.54
CCc1nc(C2CCCN(C(=O)c3cccnc3O)C2)no1 (configuration not stated) | -3.54
Cc1cc(CN2CCCC2Cn2cccn2)no1 (configuration not stated) | -4.36
N#Cc1cn(C2CC2)c(=O)n(CC(O)c2ccc(Cl)cc2)c1=O (configuration not stated) | -5.78
Cc1cc(C)c(CNC(=O)N2CCN(c3ccccn3)CC2)c(=O)[nH]1 | -9.95
Cn1cc(C2CCCN2C(=O)CCCc2cccs2)cn1 (configuration not stated) | -2.12
Cn1cnnc1C1CCN(C(=O)c2cc3c(s2)CCC3)CC1 | -10
CC(=O)c1cccc(OCC(=O)NS(=O)(=O)c2ccc(Br)s2)c1 | -19.4
Cc1cc(CN(C)C(=O)c2ccc(N(C)C)nc2)no1 | -5.4
COc1ccccc1N1CCN(C(=O)NC(C)c2nncn2C)CC1 (configuration not stated) | -4.23

Compound | cytotoxicity at 10 µM [%]
Cc1cnn(CC2CCCN2Cc2noc(C)n2)c1 (configuration not stated) | 0.742
CCc1ccc(NS(=O)(=O)c2cc3c(c(C(=O)O)c2)OCCO3)cc1 | -13.9
Cn1ccnc1COc1ccc(CO)cc1 | -5.05
Cn1ccnc1CN1CCN(CC(O)c2ccc(F)c(F)c2)CC1 (configuration not stated) | -12.9
CCn1ccnc1CNCC1CCCN1c1cc(NC)ncn1 (configuration not stated) | 3.37
OC(CNCCn1cccn1)c1ccc(F)c(F)c1 (configuration not stated) | 2.05
CC(OCC1CC1)C(=O)N1CCCN(Cc2nccn2C)CC1 (configuration not stated) | 2.48
c1ccc(Cn2ccnc2CN2CCOC(Cn3cccn3)C2)cc1 (configuration not stated) | -3.78
CCN1CCN(C(=O)c2cnn(-c3ccccc3Cl)c2)CC1 | -11.5
Cc1nc(-c2ccccc2)n(CC(=O)NCC(C)C)n1 | -2.97
COc1ccccc1CC1CCCN(CCC#N)C1 (configuration not stated) | 1.73
O=C(C1CC1)N1CCC2(CC1)CNc1ccc(F)cc12 | 11
COc1ccccc1C(=O)N1CCNCC1C(N)=O (configuration not stated) | 1.96
Cn1nc(C#N)c2c1CN(C(=O)c1cccnc1)CCC2 | 2.22
COCC1CN(Cc2ccc(F)cc2)Cc2nn(C)cc21 (configuration not stated) | -81.4
CC(C)Oc1ncnc2c1CCN(Cc1ccoc1)CC2 | 2.56
CC(C)C(=O)N1CCC2(CCN2CC2CC2)C1 (configuration not stated) | 8.98
COCCN1CCC2(CCN(CC3CC3)CC2)C1=O | 7.55
COCCN1CCO[C@@H]2CN(C(=O)Cc3ccc(F)cc3)CC[C@@H]2C1 | 7.07
CCn1cc2c(n1)CN(S(=O)(=O)c1cccnc1)CC2COC (configuration not stated) | 5.74
